Test results as given in ChEMBL document CHEMBL1154842, “Synthesis, radiolabeling, and biological evaluation of (R)- and (S)-2-amino-3-[(18)F]fluoro-2-methylpropanoic acid (FAMP) and (R)- and (S)-3-[(18)F]fluoro-2-methyl-2-N-(methylamino)propanoic acid (NMeFAMP) as potential PET radioligands for imaging brain tumors” (J Med Chem, 2010).

How the values were obtained:
9L [1] = assay: Cellular uptake in rat 9L cells assessed as inhibition of uptake at 5 uCi measured […] by gamma counting in presence of system L transport inhibitor BCH relative to control; type: ADME, cell-based; design: scale not given: the % may be the effect or the level left
Method in brief: (§1)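 9L rat gliosarcoma cells, grown in DMEM with 10% FCS, were trypsinised and washed in HBSS. About 5×10^5 cells were incubated with 5 μCi tracer in amino-acid-free HBSS for 30 min at 37 °C, with or without 10 mM final BCH, MeAIB or ACS (3.3 mM each Ala/Cys/Ser). Cells were washed cold, gamma-counted and decay-corrected. Inhibition is percent of control; triplicates, one-way ANOVA.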

9L [2] = assay: Cellular uptake in rat 9L cells assessed as inhibition of uptake at 5 uCi measured […] by gamma counting in presence of system ASC transport inhibitor ACS relative to control; type: ADME, cell-based; design: scale not given: the % may be the effect or the level left; method in brief: as §1
9L [3] = assay: Cellular uptake in rat 9L cells at 5 uCi measured […] by gamma counting in presence of system A transport inhibitor MeAIB; type: ADME, cell-based
Method in brief: (§2)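 9L rat gliosarcoma cells (DMEM, 10% FCS, 37 °C, 5% CO2) were trypsinised and washed in HBSS. About 5×10^5 cells took up 5 μCi tracer for 30 min in 0.1 mL amino acid-free HBSS, with inhibitor at 10 mM final (ACS: 3.3 mM each of alanine, cysteine, serine). Cells were spun and rinsed twice with ice-cold HBSS, then gamma counted with decay correction. Triplicates; uptake is % ID per 5×10^5 cells.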

9L [4] = assay: Cellular uptake in rat 9L cells at 5 uCi measured […] by gamma counting; type: ADME, cell-based
Method in brief: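 9L rat gliosarcoma cells, grown in DMEM with 10% FCS, were trypsinised and washed in HBSS. About 5×10^5 cells were exposed to 5 μCi tracer in amino-acid-free HBSS for 30 min at 37 °C, 5% CO2, then centrifuged and rinsed twice with ice-cold HBSS. Cells were gamma-counted and decay-corrected, with uptake reported as % of initial dose per 5×10^5 cells ± SD, n=3.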

9L [5] = assay: Cellular uptake in rat 9L cells assessed as inhibition of uptake at 5 uCi measured […] by gamma counting in presence of system A transport inhibitor MeAIB relative to control; type: ADME, cell-based; design: scale not given: the % may be the effect or the level left; method in brief: as §1
9L [6] = assay: Cellular uptake in rat 9L cells at 5 uCi measured […] by gamma counting in presence of system L transport inhibitor BCH; type: ADME, cell-based; method in brief: as §2
9L [7] = assay: Cellular uptake in rat 9L cells at 5 uCi measured per 0.5 million cells by gamma counting in presence of system ASC transport inhibitor ACS
Spleen [8] = assay: Biodistribution in spleen of Fischer 344 rat bearing rat 9L cells at 20 uCi, iv after 60 mins; type: ADME, organism-based; conditions: in vivo, 1 h
Method in brief: (§3)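 Male Fischer 344 rats (200–250 g) carrying intracranial 9L gliosarcoma (5×10^4 cells implanted stereotactically, 10–12 days growth), under ketamine:xylazine anaesthesia. About 20 μCi tracer in 0.5 mL sterile saline given via tail-vein catheter. Groups of 4–5 were killed by intracardiac KCl at 15 (NMeFAMP only), 30, 60 or 120 min. Tissues were weighed and gamma-counted, decay-corrected, and reported as %ID/g, mean ± SD.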

[9] = rat, in vivo, iv, 1 h
Blood [10] = assay: Biodistribution in blood of Fischer 344 rat bearing rat 9L cells at 20 uCi, iv after 30 mins; type: ADME, organism-based; conditions: in vivo, 0.5 h; method in brief: as §3
Pancreas [11] = assay: Biodistribution in pancreas of Fischer 344 rat bearing rat 9L cells at 20 uCi, iv after 60 mins; type: ADME, organism-based; conditions: in vivo, 1 h; method in brief: as §3
Lung [12] = assay: Biodistribution in lung of Fischer 344 rat bearing rat 9L cells at 20 uCi, iv after 120 mins; type: ADME, organism-based; conditions: in vivo, 2 h; method in brief: as §3
[13] = Biodistribution in testis of Fischer 344 rat bearing rat 9L cells at 20 uCi, iv after 30 mins; type: ADME, organism-based; conditions: in vivo, 0.5 h; method in brief: as §3
Muscle tissue [14] = assay: Biodistribution in muscle of Fischer 344 rat bearing rat 9L cells at 20 uCi, iv after 120 mins; type: ADME, organism-based; conditions: in vivo, 2 h; method in brief: as §3
Bone [15] = assay: Biodistribution in bone of Fischer 344 rat bearing rat 9L cells at 20 uCi, iv after 120 mins; type: ADME, organism-based, Bone element; conditions: in vivo, 2 h; method in brief: as §3
Pancreas [16] = assay: Biodistribution in pancreas of Fischer 344 rat bearing rat 9L cells at 20 uCi, iv after 120 mins; type: ADME, organism-based; conditions: in vivo, 2 h; method in brief: as §3
Kidney [17] = assay: Biodistribution in kidney of Fischer 344 rat bearing rat 9L cells at 20 uCi, iv after 30 mins; type: ADME, organism-based; conditions: in vivo, 0.5 h; method in brief: as §3
[18] = Biodistribution in testis of Fischer 344 rat bearing rat 9L cells at 20 uCi, iv after 60 mins; type: ADME, organism-based; conditions: in vivo, 1 h; method in brief: as §3
Muscle tissue [19] = assay: Biodistribution in muscle of Fischer 344 rat bearing rat 9L cells at 20 uCi, iv after 30 mins; type: ADME, organism-based; conditions: in vivo, 0.5 h; method in brief: as §3
Bone [20] = assay: Biodistribution in bone of Fischer 344 rat bearing rat 9L cells at 20 uCi, iv after 30 mins; type: ADME, organism-based, Bone element; conditions: in vivo, 0.5 h; method in brief: as §3
[21] = Biodistribution in tumor of Fischer 344 rat bearing rat 9L cells at 20 uCi, iv after 30 mins; type: ADME, organism-based, Neoplasm; conditions: in vivo, 0.5 h; method in brief: as §3
Blood [22] = assay: Biodistribution in blood of Fischer 344 rat bearing rat 9L cells at 20 uCi, iv after 60 mins; type: ADME, organism-based; conditions: in vivo, 1 h; method in brief: as §3
Heart [23] = assay: Biodistribution in heart of Fischer 344 rat bearing rat 9L cells at 20 uCi, iv after 60 mins; type: ADME, organism-based; conditions: in vivo, 1 h; method in brief: as §3
[24] = Biodistribution in tumor of Fischer 344 rat bearing rat 9L cells at 20 uCi, iv after 30 mins; conditions: in vivo, 0.5 h
Lung [25] = assay: Biodistribution in lung of Fischer 344 rat bearing rat 9L cells at 20 uCi, iv after 30 mins; type: ADME, organism-based; conditions: in vivo, 0.5 h; method in brief: as §3
Heart [26] = assay: Biodistribution in heart of Fischer 344 rat bearing rat 9L cells at 20 uCi, iv after 30 mins; type: ADME, organism-based; conditions: in vivo, 0.5 h; method in brief: as §3
[27] = Biodistribution in testis of Fischer 344 rat bearing rat 9L cells at 20 uCi, iv after 120 mins; type: ADME, organism-based; conditions: in vivo, 2 h; method in brief: as §3
Brain = assay: Biodistribution in brain of Fischer 344 rat bearing rat 9L cells at 20 uCi, iv after 30 mins; conditions: in vivo, 0.5 h
[28] = rat, in vivo, iv, 1 h; remark: listed apart in the source
Kidney [29] = assay: Biodistribution in kidney of Fischer 344 rat bearing rat 9L cells at 20 uCi, iv after 60 mins; type: ADME, organism-based; conditions: in vivo, 1 h; method in brief: as §3
Bone [30] = assay: Biodistribution in bone of Fischer 344 rat bearing rat 9L cells at 20 uCi, iv after 60 mins; type: ADME, organism-based, Bone element; conditions: in vivo, 1 h; method in brief: as §3
Spleen [31] = assay: Biodistribution in spleen of Fischer 344 rat bearing rat 9L cells at 20 uCi, iv after 30 mins; type: ADME, organism-based; conditions: in vivo, 0.5 h; method in brief: as §3
Pancreas [32] = assay: Biodistribution in pancreas of Fischer 344 rat bearing rat 9L cells at 20 uCi, iv after 30 mins; type: ADME, organism-based; conditions: in vivo, 0.5 h; method in brief: as §3
[33] = Ratio of drug level from tumor to brain of Fischer 344 rat bearing rat 9L cells at 20 uCi, iv after 120 mins; type: ADME, organism-based; conditions: in vivo, 2 h
Muscle tissue [34] = assay: Biodistribution in muscle of Fischer 344 rat bearing rat 9L cells at 20 uCi, iv after 60 mins; type: ADME, organism-based; conditions: in vivo, 1 h; method in brief: as §3
Spleen [35] = assay: Biodistribution in spleen of Fischer 344 rat bearing rat 9L cells at 20 uCi, iv after 120 mins; type: ADME, organism-based; conditions: in vivo, 2 h; method in brief: as §3
[36] = Ratio of drug level from tumor to brain of Fischer 344 rat bearing rat 9L cells at 20 uCi, iv after 60 mins; conditions: in vivo, 1 h
Lung [37] = assay: Biodistribution in lung of Fischer 344 rat bearing rat 9L cells at 20 uCi, iv after 60 mins; type: ADME, organism-based; conditions: in vivo, 1 h; method in brief: as §3
Heart [38] = assay: Biodistribution in heart of Fischer 344 rat bearing rat 9L cells at 20 uCi, iv after 120 mins; type: ADME, organism-based; conditions: in vivo, 2 h; method in brief: as §3
Liver [39] = assay: Biodistribution in liver of Fischer 344 rat bearing rat 9L cells at 20 uCi, iv after 120 mins; type: ADME, organism-based; conditions: in vivo, 2 h; method in brief: as §3
Blood [40] = assay: Biodistribution in blood of Fischer 344 rat bearing rat 9L cells at 20 uCi, iv after 120 mins; type: ADME, organism-based; conditions: in vivo, 2 h; method in brief: as §3
Liver [41] = assay: Biodistribution in liver of Fischer 344 rat bearing rat 9L cells at 20 uCi, iv after 60 mins; type: ADME, organism-based; conditions: in vivo, 1 h; method in brief: as §3
Kidney [42] = assay: Biodistribution in kidney of Fischer 344 rat bearing rat 9L cells at 20 uCi, iv after 120 mins; type: ADME, organism-based; conditions: in vivo, 2 h; method in brief: as §3
Liver [43] = assay: Biodistribution in liver of Fischer 344 rat bearing rat 9L cells at 20 uCi, iv after 30 mins; type: ADME, organism-based; conditions: in vivo, 0.5 h; method in brief: as §3

In the case of `CN[C@](C)(CF)C(=O)O.Cl`, the Activity (9L [1]) is reported as 29%, the Activity (9L [2]) is reported as 58% and the Drug uptake (9L [3]) is reported as 0.82 %ID. It also gave a Drug uptake (9L [4]) of 3.87 %ID, an Activity (9L [5]) of 79% and a Drug uptake (9L [6]) of 2.76 %ID. It also gave a Drug uptake (9L [7]) of 1.62 %ID.

Molecule `C[C@](N)(C[18F])C(=O)O.Cl` has a Drug uptake (Spleen [8]) of 0.71 % ID/g, a Drug uptake [9] of 2.82 % ID/g and a Drug uptake (Blood [10]) of 0.28 % ID/g. For the same molecule, the Drug uptake (Pancreas [11]) was 2.05 % ID/g, the Drug uptake (Lung [12]) was 0.23 % ID/g and the Drug uptake [13] was 0.15 % ID/g. For the same molecule, the Drug uptake (Muscle tissue [14]) was 0.36 % ID/g, the Drug uptake (Bone [15]) was 0.26 % ID/g and the Drug uptake (Pancreas [16]) was 1.17 % ID/g. The Drug uptake (Kidney [17]) was 3.47 % ID/g, the Drug uptake [18] was 0.17 % ID/g and the Drug uptake (Muscle tissue [19]) was 0.32 % ID/g. It also gave a Drug uptake (Bone [20]) of 0.23 % ID/g, a Ratio [21] of 38.2 and a Drug uptake (Blood [22]) of 0.25 % ID/g. The Drug uptake (Heart [23]) was 0.34 % ID/g, the Drug uptake [24] was 2.46 % ID/g and the Drug uptake (Lung [25]) was 0.37 % ID/g. For the same molecule, the Drug uptake (Heart [26]) was 0.32 % ID/g, the Drug uptake [27] was 0.16 % ID/g and the Drug uptake (Brain) was 0.06 % ID/g. The Drug uptake [28] was 0.1 % ID/g, the Drug uptake (Kidney [29]) was 2.96 % ID/g and the Drug uptake (Bone [30]) was 0.36 % ID/g. The Drug uptake (Spleen [31]) was 0.72 % ID/g, the Drug uptake (Pancreas [32]) was 2.96 % ID/g and the Ratio [33] was 27.5. The Drug uptake (Muscle tissue [34]) was 0.52 % ID/g, the Drug uptake (Spleen [35]) was 0.39 % ID/g and the Ratio [36] was 28.6. It also gave a Drug uptake (Lung [37]) of 0.4 % ID/g, a Drug uptake (Heart [38]) of 0.23 % ID/g and a Drug uptake (Liver [39]) of 0.32 % ID/g. It also gave a Drug uptake (Blood [40]) of 0.16 % ID/g, a Drug uptake (Liver [41]) of 0.65 % ID/g and a Drug uptake (Kidney [42]) of 2.09 % ID/g. The Drug uptake (Liver [43]) was 0.6 % ID/g.

`N[C@]1(C(=O)O)C[C@@H]([18F])C1` [FLUCICLOVINE F18] gave a Drug uptake [28] of 0.26 % ID/g.

In the case of `OC[C@H]1O[C@@H](O)[C@H]([18F])[C@@H](O)[C@@H]1O` [FLUDEOXYGLUCOSE-F18], the Drug uptake [9] is reported as 1.05 % ID/g, the Drug uptake [28] is reported as 1.3 % ID/g and the Ratio [36] is reported as 0.8.
